Results as given in ChEMBL document CHEMBL2016473, “Synthesis of new opioid derivatives with a propellane skeleton and their pharmacology. Part 2: Propellane derivatives with an amide side chain” (Bioorg Med Chem Lett, 2012).

Columns and labels:
[1] = Selectivity ratio of Ki for mouse delta opioid receptor to Ki for guinea pig kappa opioid receptor
[2] = target: Delta-type opioid receptor (Mus musculus, UniProt P32300); experiment: Displacement of [3H]DPDPE from delta opioid receptor in mouse whole brain without cerebellum
How it was run: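 Competitive binding against [3H]DPDPE as the delta radioligand, on membranes from mouse whole brain with the cerebellum removed. Run in duplicate, with results reported as Ki.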

[3] = target: Kappa-type opioid receptor (Cavia porcellus, UniProt P41144); experiment: Displacement of [3H]U69593 from kappa opioid receptor in guinea pig cerebellum
How it was run: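 Competitive binding against [3H]U-69,593 as the kappa radioligand, on guinea pig cerebellum membranes. Run in duplicate, with results reported as Ki.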

Mu-type opioid receptor = Mu-type opioid receptor (Mus musculus, UniProt P42866); experiment: Displacement of [3H]DAMGO from mu opioid receptor in mouse whole brain without cerebellum
How it was run: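 Competitive binding against [3H]DAMGO as the mu radioligand, on membranes from mouse whole brain with the cerebellum removed. Run in duplicate, with results reported as Ki.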

[4] = Selectivity ratio of Ki for mouse mu opioid receptor to Ki for guinea pig kappa opioid receptor

Mu-type opioid receptor, sequence (P42866 whole entry): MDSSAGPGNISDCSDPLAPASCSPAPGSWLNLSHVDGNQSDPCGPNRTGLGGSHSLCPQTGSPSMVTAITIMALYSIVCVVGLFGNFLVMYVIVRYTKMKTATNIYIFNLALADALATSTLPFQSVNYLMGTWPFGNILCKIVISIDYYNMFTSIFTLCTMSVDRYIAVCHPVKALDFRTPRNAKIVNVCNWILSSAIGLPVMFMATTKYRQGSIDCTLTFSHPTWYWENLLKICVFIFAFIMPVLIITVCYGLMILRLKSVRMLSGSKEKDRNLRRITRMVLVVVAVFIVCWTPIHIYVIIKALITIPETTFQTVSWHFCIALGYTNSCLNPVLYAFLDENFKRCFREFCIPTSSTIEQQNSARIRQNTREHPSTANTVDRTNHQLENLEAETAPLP
Kappa-type opioid receptor, sequence (P41144 whole entry): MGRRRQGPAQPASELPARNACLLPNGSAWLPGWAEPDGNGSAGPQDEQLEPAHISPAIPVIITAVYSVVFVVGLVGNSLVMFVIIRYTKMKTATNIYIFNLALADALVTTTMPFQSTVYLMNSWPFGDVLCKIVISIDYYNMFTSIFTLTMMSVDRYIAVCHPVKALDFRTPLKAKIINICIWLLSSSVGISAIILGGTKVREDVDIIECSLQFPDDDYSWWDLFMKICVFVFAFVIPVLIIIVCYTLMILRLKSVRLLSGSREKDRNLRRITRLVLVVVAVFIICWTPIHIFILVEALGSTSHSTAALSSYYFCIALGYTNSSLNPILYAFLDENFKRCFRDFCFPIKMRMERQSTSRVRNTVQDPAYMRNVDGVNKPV
Delta-type opioid receptor, sequence (P32300 whole entry, looked up): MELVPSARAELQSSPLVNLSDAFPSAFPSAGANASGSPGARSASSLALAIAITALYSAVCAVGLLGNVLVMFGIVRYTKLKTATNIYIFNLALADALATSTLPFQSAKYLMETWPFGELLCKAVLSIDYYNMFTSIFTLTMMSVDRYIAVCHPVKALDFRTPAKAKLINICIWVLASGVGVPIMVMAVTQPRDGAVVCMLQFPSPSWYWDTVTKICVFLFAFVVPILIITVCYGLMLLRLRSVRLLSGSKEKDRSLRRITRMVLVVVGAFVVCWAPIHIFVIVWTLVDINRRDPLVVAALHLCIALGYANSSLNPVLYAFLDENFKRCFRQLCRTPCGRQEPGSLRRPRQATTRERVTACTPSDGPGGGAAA

| Compound | Ratio Ki [1] | Ki [2] | Ki [3] | Ki (Mu-type opioid receptor) | Ratio Ki [4] |
| --- | --- | --- | --- | --- | --- |
| CN(C(=O)CCc1ccccc1)[C@H]1CCC23Cc4ccc(O)cc4C2(CCN(CC2CC2)C3)C1 (stereo not given in full) | 6.24 | 44.3 nM | 7.1 nM | 1.23 nM | 0.17 |
| O=C(NCCc1ccccc1)[C@@H]1CCC23CCN(CC4CC4)CC2(Cc2ccc(O)cc23)C1 (stereo not given in full) |  | > 1000 nM | 169 nM | 54.1 nM | 0.32 |
| CN(C(=O)CCc1ccccc1)[C@@H]1CCC23Cc4ccc(O)cc4C2(CCN(CC2CC2)C3)C1 (stereo not given in full) | 3.98 | 65.2 nM | 16.4 nM | 31.9 nM | 1.95 |
| O=C(Nc1ccccc1)[C@@H]1CCC23CCN(CC4CC4)CC2(Cc2ccc(O)cc23)C1 (stereo not given in full) | 21 | 282 nM | 13.4 nM | 79.7 nM | 5.95 |
| O=C(Nc1ccccc1)C1=CCC23CCN(CC4CC4)CC2(C1)Cc1ccc(O)cc13 (stereo not given) | 4.11 | 192 nM | 46.7 nM | 12.4 nM | 0.27 |
| O=C(NCc1ccccc1)C1=CCC23CCN(CC4CC4)CC2(C1)Cc1ccc(O)cc13 (stereo not given) | 4.1 | 298 nM | 72.7 nM | 33.9 nM | 0.47 |
| O=C(NCc1ccccc1)[C@H]1CCC23CCN(CC4CC4)CC2(Cc2ccc(O)cc23)C1 (stereo not given in full) |  | > 1000 nM | > 1000 nM | 112 nM |  |
| O=C(NCCc1ccccc1)C1=CCC23CCN(CC4CC4)CC2(C1)Cc1ccc(O)cc13 (stereo not given) | 1.63 | 412 nM | 253 nM | 35.9 nM | 0.14 |
| CN(C(=O)/C=C/c1ccoc1)[C@H]1CCC23Cc4ccc(O)cc4C2(CCN(CC2CC2)C3)C1 (stereo not given in full) | 42.2 | 35 nM | 0.83 nM | 2.2 nM | 2.65 |
| O=C(Nc1ccccc1)[C@H]1CCC23CCN(CC4CC4)CC2(Cc2ccc(O)cc23)C1 (stereo not given in full) | 1.92 | 207 nM | 108 nM | 80.8 nM | 0.75 |
| O=C(NCCc1ccccc1)[C@H]1CCC23CCN(CC4CC4)CC2(Cc2ccc(O)cc23)C1 (stereo not given in full) |  | > 1000 nM | 641 nM | 453 nM | 0.71 |
| CN(C(=O)/C=C/c1ccoc1)[C@@H]1CCC23Cc4ccc(O)cc4C2(CCN(CC2CC2)C3)C1 (stereo not given in full) | 35.3 | 121 nM | 3.43 nM | 12.2 nM | 3.56 |
| O=C(NCc1ccccc1)[C@@H]1CCC23CCN(CC4CC4)CC2(Cc2ccc(O)cc23)C1 (stereo not given in full) |  | > 1000 nM | 19.2 nM | 106 nM | 5.52 |
